Experimental data reported in ChEMBL document CHEMBL4837214, “Design, synthesis, and biological evaluation of novel tetrahydroprotoberberine derivatives to reduce SREBPs expression for the treatment of hyperlipidemia” (Eur J Med Chem, 2021).
The source made the active and inactive calls. The rule behind the calls is not given here.

The compounds below were run on HepG2 (assay: Down regulation of intracellular TG level in human HepG2 cells at 10 uM measured after 24 hrs).
Type: functional, cell-based
Summary of the method: (§1)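 HepG2 cells grown in six-well plates and exposed 24 h to compound at […]. Cells collected in PBS and sonicated (5 s on, 10 s off, 60 s total). Total cholesterol or triglyceride measured with a colorimetric determination kit.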

In the case of `COc1cc2c(cc1OC)C1Cc3ccc(OC)c(OS(=O)(=O)c4c(C(C)C)cc(C(C)C)cc4C(C)C)c3CN1CC2` (centres undefined), the Activity is reported as “Active”.
`COc1ccc2c(c1OCc1ccc([N+](=O)[O-])cc1)CN1CCc3cc4c(cc3C1C2)OCO4` (centres undefined) was tested, and the Activity was “Active”.
For `CCCCOc1c(OC)ccc2c1CN1CCc3cc4c(cc3C1C2)OCO4` (centres undefined), the Activity was “Active”.
In the case of `CCCOc1c(OC)ccc2c1CN1CCc3cc4c(cc3C1C2)OCO4` (centres undefined), the Activity is reported as “Active”.
In the case of `COc1cc2c(cc1OC)C1Cc3ccc(OC)c(OC(=O)C4CC4)c3CN1CC2` (centres undefined), the Activity is reported as “Active”.

Each compound was assayed on HepG2 (assay: Cytotoxicity against human HepG2 cells assessed as reduction in cell viability at 10 uM after 24 hrs by CCK8 assay).
Type: functional

First: COc1cc2c(cc1OC)C1Cc3ccc(OC)c(OC(=O)c4ccc(CCl)cc4)c3CN1CC2 (centres undefined)
Second: COc1cc2c(cc1OC)C1Cc3ccc(OC)c(OC(=O)c4ccc(F)cc4)c3CN1CC2 (centres undefined)
The Activity of the first is lower: 88.3% for the first, 95.1% for the second.

Going from `COc1cc2c(cc1OC)C1Cc3ccc(OC)c(OC(=O)c4ccco4)c3CN1CC2` (centres undefined) to `COc1cc2c(cc1OC)C1Cc3ccc(OC)c(OC(=O)c4cccc(C)c4)c3CN1CC2` (centres undefined), the Activity rises from 80.9% to 84.3%.

Going from `COc1ccc2c(c1OS(=O)(=O)c1cccs1)CN1CCc3cc4c(cc3C1C2)OCO4` (centres undefined) to `COc1ccc2c(c1OS(=O)(=O)c1ccc(F)cc1)CN1CCc3cc4c(cc3C1C2)OCO4` (centres undefined), the Activity falls from 93.4% to 86.8%.

Going from `COc1ccc2c(c1OC(=O)c1ccc(CCl)cc1)CN1CCc3cc4c(cc3C1C2)OCO4` (centres undefined) to `COc1ccc2c(c1OC(=O)c1ccc(F)cc1)CN1CCc3cc4c(cc3C1C2)OCO4` (centres undefined), the Activity falls from 97.8% to 85.6%.

First: CCOc1ccccc1C(=O)Oc1c(OC)ccc2c1CN1CCc3cc4c(cc3C1C2)OCO4 (centres undefined)
Second: COc1ccc2c(c1OC(=O)c1cccc(Br)c1)CN1CCc3cc4c(cc3C1C2)OCO4 (centres undefined)
The Activity of the first is higher: 96% for the first, 85% for the second.

`COc1ccc2c(c1OC(=O)C1CC1)CN1CCc3cc4c(cc3C1C2)OCO4` (centres undefined) and `COc1ccc2c(c1OC(=O)C1CCCCC1)CN1CCc3cc4c(cc3C1C2)OCO4` (centres undefined) are the same in Activity: 90.7% for the first, 90.7% for the second.

First: COc1cc2c(cc1OC)C1Cc3ccc(OC)c(OC(=O)C45CC6CC(CC(C6)C4)C5)c3CN1CC2 (centres undefined)
Second: COc1ccc2c(c1OC(=O)C13CC4CC(CC(C4)C1)C3)CN1CCc3cc4c(cc3C1C2)OCO4 (centres undefined)
The Activity of the first is higher: 99.3% for the first, 80.2% for the second.

First: COc1ccc2c(c1OS(=O)(=O)c1c(C(C)C)cc(C(C)C)cc1C(C)C)CN1CCc3cc4c(cc3C1C2)OCO4 (centres undefined)
Second: COc1cc2c(cc1OC)C1Cc3ccc(OC)c(OS(=O)(=O)c4c(C(C)C)cc(C(C)C)cc4C(C)C)c3CN1CC2 (centres undefined)
The Activity of the first is higher: 92.8% for the first, 91.1% for the second.

Compared with `COc1cc2c(cc1OC)C1Cc3ccc(OC)c(OS(=O)(=O)c4ccc(F)cc4)c3CN1CC2` (centres undefined), `COc1cc2c(cc1OC)C1Cc3ccc(OC)c(OS(=O)(=O)c4ccc(Br)cc4)c3CN1CC2` (centres undefined) is lower in Activity: 93.4% for the first, 86.5% for the second.

Going from `COc1cc2c(cc1OC)C1Cc3ccc(OC)c(OC(=O)C4CCCCC4)c3CN1CC2` (centres undefined) to `COc1cc2c(cc1OC)C1Cc3ccc(OC)c(OC(=O)C4CC4)c3CN1CC2` (centres undefined), the Activity rises from 85.5% to 91.2%.

`COc1ccc2c(c1OCc1cc(F)ccc1F)CN1CCc3cc4c(cc3C1C2)OCO4` (centres undefined) and `CCOc1c(OC)ccc2c1CN1CCc3cc4c(cc3C1C2)OCO4` (centres undefined) are the same in Activity: 87.7% for the first, 87.7% for the second.

Compared with `COc1ccc2c(c1OS(=O)(=O)c1c(C)cc(C)cc1C)CN1CCc3cc4c(cc3C1C2)OCO4` (centres undefined), `COc1ccc2c(c1OS(=O)(=O)c1cc(C)ccc1C)CN1CCc3cc4c(cc3C1C2)OCO4` (centres undefined) is higher in Activity: 80.7% for the first, 84.5% for the second.

Compared with `C/C=C/C(=O)Oc1c(OC)ccc2c1CN1CCc3cc4c(cc3C1C2)OCO4` (centres undefined), `COc1ccc2c(c1OC(=O)C(C)(C)CCl)CN1CCc3cc4c(cc3C1C2)OCO4` (centres undefined) is higher in Activity: 84.3% for the first, 99.6% for the second.

First: COc1cc2c(cc1OC)C1Cc3ccc(OC)c(OS(=O)(=O)c4cccs4)c3CN1CC2 (centres undefined)
Second: CCS(=O)(=O)Oc1c(OC)ccc2c1CN1CCc3cc(OC)c(OC)cc3C1C2 (centres undefined)
The Activity of the first is higher: 89.2% for the first, 87.7% for the second.

Going from `COc1cc2c(cc1OC)C1Cc3ccc(OC)c(OS(=O)(=O)c4ccc(Cl)c([N+](=O)[O-])c4)c3CN1CC2` (centres undefined) to `COc1cc2c(cc1OC)C1Cc3ccc(OC)c(OS(=O)(=O)c4ccccc4[N+](=O)[O-])c3CN1CC2` (centres undefined), the Activity falls from 94.7% to 84.8%.

Compared with `CCCS(=O)(=O)Oc1c(OC)ccc2c1CN1CCc3cc(OC)c(OC)cc3C1C2` (centres undefined), `C=C(C)C(=O)Oc1c(OC)ccc2c1CN1CCc3cc(OC)c(OC)cc3C1C2` (centres undefined) is higher in Activity: 80.2% for the first, 95.4% for the second.

First: CCCC(CCC)C(=O)Oc1c(OC)ccc2c1CN1CCc3cc(OC)c(OC)cc3C1C2 (centres undefined)
Second: COc1cc2c(cc1OC)C1Cc3ccc(OC)c(OC(=O)C(C)(C)CCl)c3CN1CC2 (centres undefined)
The Activity of the first is higher: 97.9% for the first, 91.2% for the second.

First: COc1ccc2c(c1OC(=O)c1ccco1)CN1CCc3cc4c(cc3C1C2)OCO4 (centres undefined)
Second: COc1ccc2c(c1OC(=O)c1cccc(C)c1)CN1CCc3cc4c(cc3C1C2)OCO4 (centres undefined)
The Activity of the first is lower: 83.9% for the first, 90.1% for the second.

Going from `COc1ccc2c(c1OS(=O)(=O)c1ccc(Cl)c([N+](=O)[O-])c1)CN1CCc3cc4c(cc3C1C2)OCO4` (centres undefined) to `COc1ccc2c(c1OS(=O)(=O)c1ccccc1[N+](=O)[O-])CN1CCc3cc4c(cc3C1C2)OCO4` (centres undefined), the Activity falls from 93.4% to 88.8%.

Compared with `COc1cc2c(cc1OC)C1Cc3ccc(OC)c(OS(=O)(=O)c4cc(C)ccc4C)c3CN1CC2` (centres undefined), `COc1cc2c(cc1OC)C1Cc3ccc(OC)c(OS(=O)(=O)c4c(C)cc(C)cc4C)c3CN1CC2` (centres undefined) is lower in Activity: 81.4% for the first, 73.3% for the second.

Going from `C/C=C/C(=O)Oc1c(OC)ccc2c1CN1CCc3cc(OC)c(OC)cc3C1C2` (centres undefined) to `COc1cc2c(cc1OC)C1Cc3ccc(OC)c(OC(=O)c4cccc(Br)c4)c3CN1CC2` (centres undefined), the Activity falls from 81.7% to 80.2%.

Compared with `CCCCOc1c(OC)ccc2c1CN1CCc3cc4c(cc3C1C2)OCO4` (centres undefined), `CCCOc1c(OC)ccc2c1CN1CCc3cc4c(cc3C1C2)OCO4` (centres undefined) is higher in Activity: 98.1% for the first, 101.5% for the second.

Work on `CCOc1ccccc1C(=O)Oc1c(OC)ccc2c1CN1CCc3cc(OC)c(OC)cc3C1C2` (centres undefined) yielded an Activity of 84.6%.

Each compound was assayed on HepG2 (assay: Down regulation of intracellular TC level in human HepG2 cells at 10 uM measured after 24 hrs).
Type: functional, cell-based
Summary of the method: as §1

For `COc1cc2c(cc1OC)C1Cc3ccc(OC)c(OS(=O)(=O)c4c(C(C)C)cc(C(C)C)cc4C(C)C)c3CN1CC2` (centres undefined), the Activity was “Active”.
In the case of `COc1ccc2c(c1OCc1ccc([N+](=O)[O-])cc1)CN1CCc3cc4c(cc3C1C2)OCO4` (centres undefined), the Activity is reported as “Active”.
For `CCCOc1c(OC)ccc2c1CN1CCc3cc4c(cc3C1C2)OCO4` (centres undefined), the Activity was “Active”.
With `COc1cc2c(cc1OC)C1Cc3ccc(OC)c(OC(=O)C4CC4)c3CN1CC2` (centres undefined) the Activity was “Active”.
